In ChEMBL document CHEMBL2434886, “Development of 3,4-dihydroisoquinolin-1(2H)-one derivatives for the Positron Emission Tomography (PET) imaging of σ₂ receptors” (Eur J Med Chem, 2013):

Tests used:
[1] = target: Sigma non-opioid intracellular receptor 1 (Cavia porcellus, UniProt Q60492); assay: Displacement of (+)-[3H]-pentazocine from sigma 1 receptor in Dunkin guinea pig brain membranes without cerebellum; format: cell membranes, Membrane
[2] = Selectivity ratio of Ki for sigma 1 receptor in guinea pig brain membranes without cerebellum to Ki for sigma 2 receptor in Wistar Hannover rat liver membranes; format: cell membranes; details: Membrane
[3] = Displacement of [3H]-DTG from sigma 2 receptor in Wistar Hannover rat liver membranes; format: cell membranes, Membrane
Cerebellum [4] = assay: Drug uptake in cerebellum of Wistar rat at 47 MBq, iv up to 90 mins by PET analysis; format: ADME, organism-based; details: in vivo, 1.5 h
How it was run: (§1)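 Male Wistar rat under isoflurane given 47 MBq (0.8 nmol) [18F]-tracer via tail vein. Head scanned 0–90 min by list-mode PET, then CT. Blocking rat received 1 mg/kg haloperidol iv just before tracer (34 MBq). 2D-OSEM reconstruction with no attenuation correction. ROI analysis gives SUV (Bq/cm3 per injected Bq/g).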

Cerebral cortex [5] = assay: Drug uptake in Wistar rat cerebral cortex after 45 mins by autoradiography; format: ADME, tissue-based
How it was run: (§2)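 Horizontal 20 µm cryosections of male Wistar rat brain, thawed 30 min, pre-incubated 10 min at 4 °C in 50 mM Tris-HCl pH 7.4. Incubated 45 min at rt with 9 nM [18F]-tracer in Tris-HCl/1% BSA (n = 4), alone or with blocker. Washed, air-dried, phosphor-imaged after 15 min exposure.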

[6] = Drug uptake in olfactory of Wistar rat at 47 MBq, iv up to 90 mins by PET analysis; format: ADME, organism-based; details: in vivo, 1.5 h; how it was run: as §1
Cerebellum [7] = assay: Drug uptake in Wistar rat cerebellum after 45 mins by autoradiography; format: ADME, tissue-based; how it was run: as §2
Brain [8] = assay: Drug uptake in Wistar rat brain slices after 45 mins by autoradiography in presence of 90 uM of haloperidol; format: ADME, tissue-based; how it was run: as §2
Bone = assay: Drug uptake in bone of Wistar rat at 47 MBq, iv up to 90 mins by PET analysis; format: ADME, organism-based, Bone element; details: in vivo, 1.5 h; how it was run: as §1
Cerebellum [9] = assay: Drug uptake in cerebellum of Wistar rat at 47 MBq, iv up to 90 mins by PET analysis in presence of haloperidol; format: ADME, organism-based; details: in vivo, 1.5 h
Cerebral cortex [10] = assay: Drug uptake in cerebral cortex of Wistar rat at 47 MBq, iv up to 90 mins by PET analysis in presence of haloperidol; format: ADME, organism-based; details: in vivo, 1.5 h
Hippocampus = assay: Drug uptake in Wistar rat hippocampus after 45 mins by autoradiography; format: ADME, tissue-based; how it was run: as §2
Brain [11] = assay: Drug uptake in Wistar rat brain slices after 45 mins by autoradiography in presence of 0.9 uM of unlabelled 2-(3-(6,7-Dimethoxy-3,4-dihydroisoquinolin-2(1H)-yl)propyl)-5-(2-fluoroethoxy)-3,4-dihydroisoquinolin-1(2H)-one; format: ADME, tissue-based; how it was run: as §2
[12] = Drug uptake in olfactory of Wistar rat at 47 MBq, iv up to 90 mins by PET analysis in presence of haloperidol; format: ADME, organism-based; details: in vivo, 1.5 h
Cerebral cortex [13] = assay: Drug uptake in cerebral cortex of Wistar rat at 47 MBq, iv up to 90 mins by PET analysis; format: ADME, organism-based; details: in vivo, 1.5 h; how it was run: as §1
[14] = target: ATP-dependent translocase ABCB1 (Homo sapiens, UniProt P08183); assay: Activity at human MDR1 expressed in MDCK cells assessed as Calcein-AM uptake after 30 mins by fluorescence assay; format: ADME, cell-based
How it was run: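 P-gp interaction measured with the Calcein-AM assay in MDCK-MDR1 cells, which overexpress P-gp.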

[15] = target: 5-hydroxytryptamine receptor 7 (Homo sapiens, UniProt P34969); assay: Displacement of [3H]-5-CT from human recombinant 5-HT7 receptor expressed in CHO-K1 cells after 120 mins; format: cell-based
[16] = target: T1, Adrenergic receptor alpha-1 (Rattus norvegicus, UniProt P15823+P23944+P43140); assay: Displacement of [3H]-prazosin from alpha1 adrenoceptor in Wistar Hannover rat cerebral cortex membranes after 50 mins; format: cell membranes, Membrane
T1 sequence (P15823 whole entry): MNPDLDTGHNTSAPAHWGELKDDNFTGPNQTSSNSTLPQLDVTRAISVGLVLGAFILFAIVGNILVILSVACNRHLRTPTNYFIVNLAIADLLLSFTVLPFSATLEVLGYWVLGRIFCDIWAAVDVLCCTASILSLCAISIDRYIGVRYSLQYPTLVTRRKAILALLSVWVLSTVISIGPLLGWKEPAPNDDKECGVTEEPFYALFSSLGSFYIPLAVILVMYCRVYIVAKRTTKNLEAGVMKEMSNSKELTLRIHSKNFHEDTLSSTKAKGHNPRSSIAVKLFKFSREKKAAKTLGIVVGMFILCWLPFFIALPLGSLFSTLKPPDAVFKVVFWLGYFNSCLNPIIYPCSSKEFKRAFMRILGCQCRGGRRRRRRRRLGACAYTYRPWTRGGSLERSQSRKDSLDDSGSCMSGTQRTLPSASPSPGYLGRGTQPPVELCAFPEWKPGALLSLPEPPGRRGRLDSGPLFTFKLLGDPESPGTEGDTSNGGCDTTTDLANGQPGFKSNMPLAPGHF
T1 sequence (P23944 whole entry): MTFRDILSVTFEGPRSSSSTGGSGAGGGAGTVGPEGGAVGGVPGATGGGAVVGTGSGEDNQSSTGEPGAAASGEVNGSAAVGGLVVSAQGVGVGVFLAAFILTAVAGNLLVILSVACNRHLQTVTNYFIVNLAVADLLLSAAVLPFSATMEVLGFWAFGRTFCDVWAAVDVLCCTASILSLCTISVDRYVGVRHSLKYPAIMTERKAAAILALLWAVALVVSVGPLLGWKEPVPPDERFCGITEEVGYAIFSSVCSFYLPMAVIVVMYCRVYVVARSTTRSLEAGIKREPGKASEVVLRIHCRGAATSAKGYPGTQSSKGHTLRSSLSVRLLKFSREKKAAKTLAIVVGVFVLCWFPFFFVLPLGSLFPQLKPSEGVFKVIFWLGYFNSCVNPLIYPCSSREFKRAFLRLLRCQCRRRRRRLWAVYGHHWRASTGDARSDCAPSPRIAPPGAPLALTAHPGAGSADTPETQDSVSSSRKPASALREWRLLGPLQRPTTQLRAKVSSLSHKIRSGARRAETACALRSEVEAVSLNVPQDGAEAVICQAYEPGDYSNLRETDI
T1 sequence (P43140 whole entry): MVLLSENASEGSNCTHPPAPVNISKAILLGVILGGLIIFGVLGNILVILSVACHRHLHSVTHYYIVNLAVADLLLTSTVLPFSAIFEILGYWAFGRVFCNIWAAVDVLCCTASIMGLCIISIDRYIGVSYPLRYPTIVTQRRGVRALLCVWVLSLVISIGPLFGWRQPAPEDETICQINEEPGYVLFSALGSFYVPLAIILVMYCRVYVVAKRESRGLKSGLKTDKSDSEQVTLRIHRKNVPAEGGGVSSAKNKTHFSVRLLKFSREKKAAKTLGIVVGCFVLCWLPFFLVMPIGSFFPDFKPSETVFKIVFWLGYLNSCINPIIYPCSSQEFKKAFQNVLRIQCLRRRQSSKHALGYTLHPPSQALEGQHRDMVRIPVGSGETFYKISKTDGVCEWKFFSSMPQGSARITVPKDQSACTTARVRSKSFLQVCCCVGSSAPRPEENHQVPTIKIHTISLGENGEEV
How it was run: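 Rat cerebral cortex membranes ([…]) with 1 nM [3H]-prazosin in 50 mM Tris-HCl pH 7.4, 120 mM NaCl, 5 mM KCl, 5 mM CaCl2, 1 mM MgCl2, plus varied drug concentrations. Incubated 50 min at 25 °C, filtered on PEI-soaked GF/C. Nonspecific binding with 10 phentolamine.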

[17] = target: T2, 5-hydroxytryptamine receptor 1A (Homo sapiens, UniProt P08908); assay: Displacement of [3H]-8-OH-DPAT from human recombinant 5-HT1A receptor expressed in HEK293-EBNA cells after 120 mins; format: cell-based
T2 sequence (P08908 whole entry): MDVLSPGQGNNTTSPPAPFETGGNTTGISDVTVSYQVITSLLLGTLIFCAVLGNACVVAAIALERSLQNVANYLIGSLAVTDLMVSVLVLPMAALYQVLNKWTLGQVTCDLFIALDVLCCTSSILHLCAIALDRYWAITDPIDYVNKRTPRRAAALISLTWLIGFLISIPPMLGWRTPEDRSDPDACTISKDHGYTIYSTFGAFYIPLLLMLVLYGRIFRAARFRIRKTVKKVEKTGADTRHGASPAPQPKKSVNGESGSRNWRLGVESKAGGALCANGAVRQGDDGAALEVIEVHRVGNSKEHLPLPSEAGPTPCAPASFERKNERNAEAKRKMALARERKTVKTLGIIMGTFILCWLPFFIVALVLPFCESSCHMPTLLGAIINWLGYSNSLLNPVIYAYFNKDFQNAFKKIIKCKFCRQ
How it was run: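 HEK293-EBNA membranes ([…] protein) stably expressing human 5-HT1A, 1.0 nM [3H]-8-OH-DPAT, test compound 0.1 nM to 10 mM. Buffer 50 mM Tris-HCl pH 7.4, 5 mM MgSO4. Incubated 120 min at 37 °C, filtered on PEI-soaked GF/C. Nonspecific binding with 10 mM 5-HT.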

Caco-2 = assay: Efflux ratio of apparent permeability from apical to basolateral side over basolateral to apical side in human Caco2 cells at 1 to 100 uM after 120 mins; format: ADME, cell-based; details: caco-2, 2 h

Sigma non-opioid intracellular receptor 1, sequence (Q60492 whole entry): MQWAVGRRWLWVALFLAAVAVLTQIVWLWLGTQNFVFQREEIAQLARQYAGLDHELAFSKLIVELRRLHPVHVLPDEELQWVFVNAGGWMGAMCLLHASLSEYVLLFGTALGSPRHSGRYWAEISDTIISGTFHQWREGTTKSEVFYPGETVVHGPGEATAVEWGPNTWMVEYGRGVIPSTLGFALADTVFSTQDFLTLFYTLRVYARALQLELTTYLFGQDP
ATP-dependent translocase ABCB1, sequence (P08183 whole entry): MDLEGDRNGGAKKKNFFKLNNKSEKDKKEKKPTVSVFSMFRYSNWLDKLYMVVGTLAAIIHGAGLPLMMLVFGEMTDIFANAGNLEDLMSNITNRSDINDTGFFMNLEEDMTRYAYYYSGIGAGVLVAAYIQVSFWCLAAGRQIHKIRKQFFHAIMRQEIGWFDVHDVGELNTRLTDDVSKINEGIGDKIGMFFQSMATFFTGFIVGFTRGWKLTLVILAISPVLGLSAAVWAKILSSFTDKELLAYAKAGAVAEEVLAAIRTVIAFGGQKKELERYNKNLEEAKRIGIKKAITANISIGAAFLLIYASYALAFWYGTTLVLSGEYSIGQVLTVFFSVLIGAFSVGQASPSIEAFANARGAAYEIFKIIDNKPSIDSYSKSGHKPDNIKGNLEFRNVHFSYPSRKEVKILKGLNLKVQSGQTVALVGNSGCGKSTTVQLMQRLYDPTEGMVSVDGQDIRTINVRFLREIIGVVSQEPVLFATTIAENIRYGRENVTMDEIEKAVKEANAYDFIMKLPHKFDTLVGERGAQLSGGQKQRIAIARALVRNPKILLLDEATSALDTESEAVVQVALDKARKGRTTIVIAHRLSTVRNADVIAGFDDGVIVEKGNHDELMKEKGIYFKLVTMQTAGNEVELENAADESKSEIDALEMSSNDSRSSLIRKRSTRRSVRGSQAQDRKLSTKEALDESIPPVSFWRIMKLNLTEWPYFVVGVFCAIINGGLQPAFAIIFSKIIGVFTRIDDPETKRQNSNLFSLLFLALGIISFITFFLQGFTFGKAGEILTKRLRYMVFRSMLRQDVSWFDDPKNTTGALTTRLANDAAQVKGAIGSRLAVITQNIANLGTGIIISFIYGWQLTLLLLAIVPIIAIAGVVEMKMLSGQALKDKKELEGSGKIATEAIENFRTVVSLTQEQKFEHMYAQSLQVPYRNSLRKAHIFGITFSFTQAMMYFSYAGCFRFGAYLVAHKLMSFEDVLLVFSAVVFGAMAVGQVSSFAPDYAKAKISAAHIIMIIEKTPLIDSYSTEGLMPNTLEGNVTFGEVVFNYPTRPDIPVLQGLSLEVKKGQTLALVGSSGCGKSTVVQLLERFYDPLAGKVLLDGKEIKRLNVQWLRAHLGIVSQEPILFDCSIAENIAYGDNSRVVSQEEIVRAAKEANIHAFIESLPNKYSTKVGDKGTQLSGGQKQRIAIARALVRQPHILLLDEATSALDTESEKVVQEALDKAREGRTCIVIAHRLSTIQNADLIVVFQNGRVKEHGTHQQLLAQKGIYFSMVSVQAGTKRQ
5-hydroxytryptamine receptor 7, sequence (P34969 whole entry): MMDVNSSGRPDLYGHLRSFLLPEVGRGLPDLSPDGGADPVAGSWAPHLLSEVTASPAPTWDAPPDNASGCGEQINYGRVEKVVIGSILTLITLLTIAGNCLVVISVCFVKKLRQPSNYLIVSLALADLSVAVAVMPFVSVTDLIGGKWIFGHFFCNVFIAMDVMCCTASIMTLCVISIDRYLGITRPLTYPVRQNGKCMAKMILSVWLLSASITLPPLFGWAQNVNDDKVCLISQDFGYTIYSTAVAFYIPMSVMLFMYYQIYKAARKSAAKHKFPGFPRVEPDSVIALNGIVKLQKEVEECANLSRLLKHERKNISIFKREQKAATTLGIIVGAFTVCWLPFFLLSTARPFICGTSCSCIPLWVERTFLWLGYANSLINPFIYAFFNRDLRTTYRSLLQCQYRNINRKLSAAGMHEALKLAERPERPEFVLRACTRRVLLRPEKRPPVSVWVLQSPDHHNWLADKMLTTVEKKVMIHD

SMILES | Ki [1] | Ratio Ki [2] | Ki [3] | also measured
COc1cc2c(cc1OC)CN(CCCN1CCc3cc(OC)c(OC)cc3C1=O)CC2 | 2570 nM | 127 | 20.1 nM | 
COc1ccc2c(c1)CCN(CCCN1CCc3cc(OC)c(OC)cc3C1)C2=O | 402 nM | 70 | 5.74 nM | 
COc1cc2c(cc1OC)CN(CCCN1CCc3c(OCC[18F])cccc3C1=O)CC2 |  |  |  | Drug uptake (Cerebellum [4]): Active; Drug uptake (Cerebral cortex [5]): Active; Drug uptake [6]: Active; Drug uptake (Cerebellum [7]): Active; Drug uptake (Brain [8]): Not Active; Drug uptake (Bone): Not Active; Drug uptake (Cerebellum [9]): Not Active; Drug uptake (Cerebral cortex [10]): Not Active; Drug uptake (Hippocampus): Active; Drug uptake (Brain [11]): Not Active; Drug uptake [12]: Not Active; Drug uptake (Cerebral cortex [13]): Active
COc1cc2c(cc1OC)CN(CCCN1CCc3c(OCCF)cccc3C1=O)CC2 | 3100 nM | 330 | 9.24 nM | EC50 [14]: 5000 nM; Ki [15]: > 1000 nM; Ki [16]: 764 nM; Ki [17]: > 1000 nM; Ratio (Caco-2): 2.58
COc1cc2c(cc1OC)CN(CCCN1CCc3c(OC)cccc3C1=O)CC2 | 2440 nM | 574 | 4.24 nM | 
COc1cc2c(cc1OC)CN(CCCN1CCc3cc(F)ccc3C1=O)CC2 | 311 nM | 87 | 3.56 nM | 
COc1cc2c(cc1OC)CN(CC/C=C1\CCCc3c(OC)cccc31)CC2 |  |  |  | EC50 [14]: 1100 nM
COc1cc2c(cc1OC)CN(CCCN1CCc3cccc(OC)c3C1=O)CC2 | 1630 nM | 101 | 16.3 nM | 
